Experimental findings from ChEMBL document CHEMBL1123823, “[1-Desamino, 7-lysine, 8-arginine]vasotocin: attachment of reporter groups and affinity ligands through the lysine side chain” (J Med Chem, 1987) are described below.

The nature of assay [1]: Toad bladder hydroosmotic activity was determined. The class given is functional. Conditions: read-out: ED50 (the source's name). The essentials: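 Osmometric measurement of bladder water permeability. Bladders were suspended in humidified air, and paper disks holding 8 μL of hypertonic Ringer's, with or without peptide at various concentrations, were placed on the outer surface of the bladder wall. The Ringer's contained NaCl 110, KCl 3.5, CaCl₂ 1, MgCl₂ 1, glucose 5.5 and Tris-HCl 10 mmol/L, pH 7.5, 236 mOsm/kg H₂O. Dose-response curves were constructed.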

Assay [2] deals with Rattus norvegicus. Description: (§1) Pressor activity was determined in urethane-anesthetized, phenoxybenzamine treated rats. The class given is functional.
The test system of assay [3] is Rattus norvegicus. Description: Antidiuretic activity was determined in water loaded, ethanol-anesthetized rats. In kind it is functional, Urine.
Assay [4] deals with Rattus norvegicus. The assay is described as §1. The class given is functional, organism-based. Conditions: read-out: pA2 (converted).

Where a SMILES comes first, the peptide text is derived from it. Bridges are numbered along the chain shown (N, C = ends). [ ]: non-standard residue; d: D form. The star is where a group is joined. Benzoyl(4-N3) = [N-]=[N+]=Nc1ccc(C(=O)*)cc1; Mpa = O=C(O)CCS

As for `CC[C@H](C)[C@@H]1NC(=O)[C@@H](Cc2ccc(O)cc2)NC(=O)CCSSC[C@@H](C(=O)N[C@H](CCCCNC(=O)CCCCC2SCC3NC(=O)NC32)C(=O)N[C@@H](CCCN=C(N)N)C(=O)NCC(N)=O)NC(=O)[C@H](CC(N)=O)NC(=O)[C@@H](CCC(N)=O)NC1=O` (stereo partly drawn), the EC50 in assay [1] stood at 210 nM. For the same compound, the Pressor activity with Rattus norvegicus [2] was found to be 0 U/mg. Moreover, in the assay with Rattus norvegicus [3], the Antidiuretic activity came to 4.3 U/mg. For the compound `CC[C@H](C)[C@@H]1NC(=O)[C@H](Cc2ccc(O)cc2)NC(=O)CCSSC[C@@H](C(=O)N[C@@H](CCCCNC(=O)c2ccc(N=[N+]=[N-])cc2)C(=O)N[C@@H](CCCN=C(N)N)C(=O)NCC(N)=O)NC(=O)[C@H](CC(N)=O)NC(=O)[C@H](CCC(N)=O)NC1=O` ([Mpa]YIQNCK(Benzoyl(4-N3))RG-NH2; disulfide 1-6) [listing 1 of 2 here], in the assay with Rattus norvegicus [4], the Kb is 251 nM. In the case of `CC[C@H](C)[C@@H]1NC(=O)[C@H](Cc2ccc(O)cc2)NC(=O)CCSSC[C@@H](C(=O)N[C@@H](CCCCNC(=O)c2ccc(N=[N+]=[N-])cc2)C(=O)N[C@@H](CCCN=C(N)N)C(=O)NCC(N)=O)NC(=O)[C@H](CC(N)=O)NC(=O)[C@H](CCC(N)=O)NC1=O` ([Mpa]YIQNCK(Benzoyl(4-N3))RG-NH2; disulfide 1-6) [listing 2 of 2 here], in the assay on Rattus norvegicus [3], the Antidiuretic activity was 19.7 U/mg.

Take `CC[C@H](C)[C@@H]1NC(=O)[C@H](Cc2ccc(O)cc2)NC(=O)CCSSC[C@@H](C(=O)N[C@@H](CCCCN)C(=O)N[C@@H](CCCN=C(N)N)C(=O)NCC(N)=O)NC(=O)[C@H](CC(N)=O)NC(=O)[C@H](CCC(N)=O)NC1=O` ([Mpa]YIQNCKRG-NH2; disulfide 1-6): the EC50 in assay [1] amounted to 22 nM. The same compound gave a Pressor activity in the assay with Rattus norvegicus [2] of 0 U/mg. In addition, the Antidiuretic activity in the assay on Rattus norvegicus [3] came out at 29 U/mg.

On to `CC[C@H](C)[C@@H]1NC(=O)[C@H](Cc2ccc(O)cc2)NC(=O)CCSSC[C@@H](C(=O)N2CCC[C@H]2C(=O)N[C@@H](CCCN=C(N)N)C(=O)NCC(N)=O)NC(=O)[C@H](CC(N)=O)NC(=O)[C@H](CCC(N)=O)NC1=O` ([Mpa]YIQNCPRG-NH2; disulfide 1-6), for which, in the assay on Rattus norvegicus [2], the Pressor activity is 256 U/mg. In addition, in the assay with Rattus norvegicus [3], the Antidiuretic activity came to 890 U/mg. With `N=C(N)NCCC[C@H](NC(=O)[C@@H]1CCCN1C(=O)[C@@H]1CSSC[C@H](N)C(=O)N[C@@H](Cc2ccc(O)cc2)C(=O)N[C@@H](Cc2ccccc2)C(=O)N[C@@H](CCC(N)=O)C(=O)N[C@@H](CC(N)=O)C(=O)N1)C(=O)NCC(N)=O` [VASOPRESSIN], the EC50 in assay [1] was 9.5 nM. `CC[C@H](C)[C@@H]1NC(=O)[C@H](Cc2ccc(O)cc2)NC(=O)[C@@H](N)CSSC[C@@H](C(=O)N2CCC[C@H]2C(=O)N[C@@H](CCCN=C(N)N)C(=O)NCC(N)=O)NC(=O)[C@H](CC(N)=O)NC(=O)[C@H](CCC(N)=O)NC1=O` [VASOTOCIN] (H-CYIQNCPRG-NH2; disulfide 1-6) displayed a Pressor activity in the assay on Rattus norvegicus [2] of 160 U/mg. The same compound returned an Antidiuretic activity in the assay with Rattus norvegicus [3] of 231 U/mg.
